Sampled rows, rich in hits. Any-hit rate of the full collection: about 2.5%.
mABHD4 FP = ABHD4 (mouse) inhibition, primary FP screen; Q8VD66; purified mABHD4, FP-Rh probe fluorescence polarization; inhibition, % at 8.92 µM; hit rate 0.54% among 370,000; AID 720543;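 active = inhibition exceeding the mean over every tested compound plus 3 SD, cut at about 30% in these data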;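 also: 0% = plate median of compound wells and 100% = S159A mutant with DMSO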
Target sequence (Q8VD66 whole entry, looked up): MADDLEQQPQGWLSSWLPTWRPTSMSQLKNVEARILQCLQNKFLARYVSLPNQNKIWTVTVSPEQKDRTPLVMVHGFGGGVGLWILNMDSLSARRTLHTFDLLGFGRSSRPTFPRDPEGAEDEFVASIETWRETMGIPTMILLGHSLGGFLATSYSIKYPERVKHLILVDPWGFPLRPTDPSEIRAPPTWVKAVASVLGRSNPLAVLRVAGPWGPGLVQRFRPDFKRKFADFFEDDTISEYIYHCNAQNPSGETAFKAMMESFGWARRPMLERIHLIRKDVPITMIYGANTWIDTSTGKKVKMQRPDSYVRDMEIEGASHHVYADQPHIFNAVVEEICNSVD
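System: mouse ABHD4 enzyme, wild type / Medium: HEPES pH 7.0, NaCl, Pluronic buffer / Reagent: FP-Rh activity-based fluorescent probe / Control set: S159A mutant high control, sample median low control / Detection: fluorescence polarization with parallel and perpendicular emission, 525/598 nm / Schedule: 45 min + 60 min at 25 °C / Compound dosing: 8.92 µM, single dose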
TCR-CD3 inh = inhibitors of human TCR-CD3 interaction; hit rate 0.37% among 360,000; inhibition, % at 9.4 µM; AID 651800; TAMRA-labeled TCR probe fluorescence, biochemical; in the data active = inhibition above about 19%;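 also: recombinant mutant TCR 2C K166C tagged with TAMRA read by polarization; 0% = receptor in buffer alone and 100% = receptor with positive control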
HTRA1 inh = blocks human HTRA1 serine peptidase. recombinant HTRA1, FP-rhodamine activity-based probe, fluorescence polarization. hit rate 0.5% among 340,000. Q92743. AID 504803. inhibition, % at 5.96 µM; in the data active = inhibition above about 36%;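 also: 0% = enzyme with DMSO and 100% = wells lacking enzyme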
SIAE primary = inhibitors of human sialic acid acetylesterase SIAE; Q9HAT2; inhibition, % at 9.66 µM; SIAE FP-Rh probe binding, fluorescence polarization; hit rate 0.69% among 370,000;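 active = inhibition above a cutoff: mean of compounds within the control limits plus 3 SD of those, cut at about 17% in these data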;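 also: 0% = plate median of compound wells and 100% = probe without SIAE protein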
rCAG RNA binder = molecules binding r(CAG) RNA repeats; AID 651821; r(CAG) RNA repeat, TO-PRO-1 dye displacement fluorescence; inhibition, % at 3 µM; hit rate 1.3% among 370,000;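 active = inhibition above the plate cutoff, the mean of all test compounds on that plate plus 3 SD, cut at about 35% in these data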;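 also: 0% = DMSO alone and 100% = 100 µM mitoxantrone as full dye displacement; higher means more dye released from RNA so lower well fluorescence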
rCAG binder conf = r(CAG) RNA repeat binding, confirmation. shares compounds with rCAG RNA binder. TO-PRO-1 dye displacement fluorescence. inhibition, % at 3 µM. hit rate 70% among 4,300;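 active = inhibition above a per-plate cutoff, the mean inhibition of sample wells plus 3 SD, cut at about 35% in these data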;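 also: loss of TO-PRO-1 fluorescence as compound displaces dye from 1x1 AA loop RNA; 0% = DMSO only wells and 100% = 100 µM mitoxantrone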
dCAG dye counter = disrupts DNA CAG TO-PRO-1 complex, flagging rCAG hits; d(CAG) DNA oligo TO-PRO-1 dye displacement, fluorescence; inhibition, % at 3 µM; shares compounds with rCAG RNA binder; AID 652068; hit rate 94% among 4,300;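 active = inhibition above its plate's cutoff, the mean test-well inhibition plus 3 SD, cut at about 4.8% in these data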;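 also: 0% = DNA dye mix with DMSO and 100% = 100 µM mitoxantrone; hits displace the dye from DNA and so lower well fluorescence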
* = called active by the depositor; / = no result shown.

SMILES	mABHD4 FP	TCR-CD3 inh	HTRA1 inh	SIAE primary	rCAG RNA binder	rCAG binder conf	dCAG dye counter
COc1ccccc1-n1c(SCC(=O)Nc2ccccc2C)nc(O)cc1=O	-33.4	5.3	-15.4	-9.2	39.8*	6.9	5.9*
Cc1cc(/C=C2/C(=O)N(C)C(=S)N2C)c(C)n1C1CC1	6.5	-7.6	13.0	1.9	8.2	/	/
CC1CCN(C(=O)c2ccc(S(=O)(=O)N3CCOCC3)cc2)CC1	6.0	-8.1	3.8	0.8	-1.6	/	/
Cc1ncc(CSc2nc3ccccc3[nH]2)c(N)n1	1.9	-2.4	2.9	-1.9	0.4	/	/
O=C(Nc1ccc(S(=O)(=O)O)cc1)c1ccc2c(c1)S(=O)(=O)c1ccccc1C2=O	-3.4	4.1	-10.2	-1.8	40.1*	16.7	1.6
CC(C)CN1C(=O)N2Cc3ccccc3C2CS1(=O)=O (stereo unspecified)	4.6	/	/	-2.4	-1.2	/	/
Cc1ccc(S(=O)(=O)N(CC(=O)Nc2ccccc2C(=O)O)c2ccc(Cl)cc2)cc1	-18.2	1.9	-19.1	-2.4	61.6*	58.4*	17.9*
CC(C)c1nc(SCC(=O)NC2CCCC2)c2c(=O)n(C)c(=O)n(C)c2n1	1.8	0.8	3.7	6.5	-3.5	/	/
N#Cc1c2nc3ccccc3nc2n2cc(NC(=O)c3ccc(F)cc3)ccc12	12.6	-14.2	3.0	-9.9	35.5*	41.5*	20.3*
CCc1nnc(NS(=O)(=O)c2ccc(NC(=O)c3ccccc3O)cc2)s1	-0.3	-2.8	0.2	1.1	14.4	/	/
CCc1nnnn1-c1ccc([N+](=O)[O-])cc1C	-2.9	0.1	-3.4	-0.9	-3.5	/	/
O=S(=O)(Nc1ccccc1)c1ccc(F)cc1	0.2	1.6	-7.0	-6.0	-4.3	/	/
Cc1cccc(S(=O)(=O)NC(=O)C2(C)CCN2C(=O)C2(c3ccc(Cl)cc3)CCC2)c1 (stereo unspecified)	5.3	-2.8	/	-1.2	42.0*	41.8*	10.6*
CC1=NN(c2ccccc2C(=O)O)C(=O)C1N=Nc1ccccc1 (stereo unspecified)	17.5	0.8	-1.6	-4.7	44.1*	40.0*	10.4*
COc1ccc(NC(=O)CN2C(=O)C(C)Oc3ccccc32)cc1 (stereo unspecified)	5.0	-0.7	0.9	-3.5	-3.0	/	/
COc1cccc(-c2nc(SCC(=O)Nc3nc(-c4ccccc4)c(C)s3)[nH]c(=O)c2C#N)c1	-51.8	5.1	-59.4	-53.5	69.9*	91.5*	75.5*
CCCCNC(=O)CCCCCNS(=O)(=O)c1ccc(OC)cc1	3.5	3.5	3.0	-0.6	-3.5	/	/
COCCNC(=O)[C@@H]1CSC2c3ccccc3C(=O)N21 (stereo partly specified)	2.7	-9.3	-2.5	-2.1	-0.3	/	/
COc1cc(/C=C(\C#N)c2nc3ccccc3s2)cc([N+](=O)[O-])c1O	20.8	-2.6	29.6	-28.6	32.9	/	/
COc1ccc(CN(C(C)=O)c2ccccc2C(=O)O)cc1	2.3	-3.8	-0.2	1.3	2.8	/	/
Cc1ccc(C(=O)N/C(=C\c2cn(C)c3ccccc23)C(=O)OCCN(C)C)cc1	-0.8	-0.3	3.5	3.1	-1.7	/	/
O=C(O)COc1ccccc1/C=C1\SC(=Nc2ccc(F)cc2)N(c2ccc(F)cc2)C1=O	-1.4	0.8	-8.7	-10.0	40.3*	65.0*	24.1*
CCc1cc(=O)oc2cc(C)c(CN3CCCCC3)c(O)c12	15.6	6.9	-5.1	-8.2	22.5	/	/
CC(=O)Nc1ccc(NC(=O)CSc2nncn2C)cc1	1.9	1.8	3.9	-6.1	2.6	/	/
CC1(C(=O)NS(=O)(=O)c2cccs2)CCN1C(=O)C1(c2ccc(Cl)cc2)CCC1 (stereo unspecified)	1.4	-1.2	/	-2.0	28.5	/	/
COc1ccc(CN2CCNC(=O)C2CC(=O)N(C)Cc2cc(C)no2)cc1OC (stereo unspecified)	1.3	2.0	1.7	5.1	1.5	/	/
Cc1c(/C=C2\SC(=Nc3cccc(C(=O)O)c3)NC2=O)c2ccccc2n1C	16.6	-3.6	2.8	-0.4	44.6*	39.6*	14.7*
